Test results as given in ChEMBL document CHEMBL1275561, “In vitro activities of doripenem, a new broad-spectrum carbapenem, against recently collected clinical anaerobic isolates, with emphasis on the Bacteroides fragilis group” (2008).

What was measured:
Format in all cases: functional
Parvimonas micra = test: Antimicrobial activity against Micromonas micros by agar dilution method
Summary of the method: (§1)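 Gram-positive anaerobes were tested by CLSI agar dilution on brucella agar enriched with 5% lysed defibrinated sheep blood and 1 μg/ml vitamin K1. Inoculum was log-phase growth at 0.5 McFarland, about 10^5 CFU/spot by replicator. Incubation was anaerobic, 37°C, 48 h. MIC was the lowest concentration with a marked growth change versus the drug-free plate. Eubacterium lentum ATCC 43055 was the control, and tests were repeated if it fell outside the CLSI range.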

Finegoldia magna [1] = test: Antimicrobial activity against Finegoldia magna assessed as resistant isolates by agar dilution method
Summary of the method: (§2)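 Agar dilution following CLSI on brucella agar with 5% lysed defibrinated sheep blood and 1 μg/ml vitamin K1, plates made on test day. Log-phase cells at 0.5 McFarland, about 10^5 CFU/spot by Steers replicator, 48 h anaerobic at 37°C. MIC read as the lowest concentration causing a marked growth change versus control. Resistance counted by CLSI anaerobe breakpoints. Eubacterium lentum ATCC 43055 served as control.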

Clostridium perfringens = test: Antimicrobial activity against Clostridium perfringens by agar dilution method
[2] = system: Peptoniphilus asaccharolyticus; test: Antimicrobial activity against Peptoniphilus asaccharolyticus assessed as resistant isolates by agar dilution method; settings: pooled result: one value given for 4 cell lines, strains, targets or settings; summary of the method: as §2
Anaerococcus prevotii = test: Antimicrobial activity against Anaerococcus prevotii by agar dilution method; summary of the method: as §1
Cutibacterium acnes [3] = test: Antimicrobial activity against Propionibacterium acnes assessed as resistant isolates by agar dilution method; summary of the method: as §2
Peptostreptococcus sp. = test: Antimicrobial activity against Peptostreptococcus sp. by agar dilution method
Summary of the method: (§3)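 Log-phase isolates were adjusted to 0.5 McFarland, and about 10^5 CFU/spot was delivered by Steers replicator. Plates were incubated anaerobically at 37°C for 48 h. MIC was the lowest concentration giving a marked growth change versus the control plate. Eubacterium lentum ATCC 43055 was the QC strain, with repeats when out of range.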

Clostridium tertium = test: Antimicrobial activity against Clostridium tertium by agar dilution method
Finegoldia magna [4] = test: Antimicrobial activity against Finegoldia magna by agar dilution method; summary of the method: as §1
Cutibacterium acnes [5] = test: Antimicrobial activity against Propionibacterium acnes by agar dilution method; summary of the method: as §3
[Clostridium] innocuum [6] = Antimicrobial activity against Clostridium innocuum by agar dilution method
[7] = system: Peptoniphilus asaccharolyticus; test: Antimicrobial activity against Peptoniphilus asaccharolyticus by agar dilution method; summary of the method: as §1
[Clostridium] innocuum [8] = Antimicrobial activity against Clostridium innocuum assessed as resistant isolates by agar dilution method; settings: pooled result: one value given for 4 cell lines, strains, targets or settings
Propionibacterium [9] = test: Antimicrobial activity against Propionibacterium sp. assessed as resistant isolates by agar dilution method; summary of the method: as §2
Propionibacterium [10] = test: Antimicrobial activity against Propionibacterium sp. by agar dilution method; summary of the method: as §3
Clostridioides difficile = test: Antimicrobial activity against Clostridium difficile by agar dilution method
Clostridium subterminale = test: Antimicrobial activity against Clostridium subterminale by agar dilution method
[11] = system: Clostridium paraputrificum; test: Antimicrobial activity against Clostridium paraputrificum by agar dilution method
Bacteroides eggerthii [12] = test: Antimicrobial activity against Bacteroides eggerthii by agar dilution method
Summary of the method: (§4)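 CLSI agar dilution on enriched brucella agar (5% lysed defibrinated sheep blood, 1 μg/ml vitamin K1), with drug plates made on the test day. Log-phase cells were adjusted to 0.5 McFarland, and about 10^5 CFU/spot was delivered by Steers replicator. Plates were incubated anaerobically at 37°C for 48 h. MIC was the lowest concentration giving a marked growth change versus the control plate. Controls were B. fragilis ATCC 25285 and B. thetaiotaomicron ATCC 29741.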

Parabacteroides merdae [13] = test: Antimicrobial activity against Bacteroides merdae assessed as resistant isolates by agar dilution method
Summary of the method: (§5)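 CLSI agar dilution on enriched brucella agar (5% lysed defibrinated sheep blood, 1 μg/ml vitamin K1), plates made on test day. Log-phase inocula adjusted to 0.5 McFarland; about 10^5 CFU/spot by Steers replicator. Incubated anaerobically at 37°C for 48 h. MIC was the lowest concentration giving a marked change in growth versus the drug-free control plate. Resistance rates used CLSI anaerobe breakpoints. Controls were B. fragilis ATCC 25285 and B. thetaiotaomicron ATCC 29741.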

Bacteroides ovatus [14] = test: Antimicrobial activity against Bacteroides ovatus assessed as resistant isolates by agar dilution method; summary of the method: as §5
Bacteroides ovatus [15] = test: Antimicrobial activity against Bacteroides ovatus by agar dilution method; summary of the method: as §4
Bacteroides eggerthii [16] = test: Antimicrobial activity against Bacteroides eggerthii assessed as resistant isolates by agar dilution method; summary of the method: as §5
Bacteroides nordii [17] = test: Antimicrobial activity against Bacteroides nordii by agar dilution method; summary of the method: as §4
[18] = system: Bacteroides thetaiotaomicron; test: Antimicrobial activity against Bacteroides thetaiotaomicron by agar dilution method; summary of the method: as §4
Phocaeicola vulgatus [19] = test: Antimicrobial activity against Bacteroides vulgatus by agar dilution method; summary of the method: as §4
Phocaeicola vulgatus [20] = test: Antimicrobial activity against Bacteroides vulgatus assessed as resistant isolates by agar dilution method; summary of the method: as §5
Parabacteroides merdae [21] = test: Antimicrobial activity against Bacteroides merdae by agar dilution method; summary of the method: as §4
Bacteroides caccae [22] = test: Antimicrobial activity against Bacteroides caccae assessed as resistant isolates by agar dilution method; summary of the method: as §5
Bacteroides fragilis [23] = test: Antimicrobial activity against Bacteroides fragilis by agar dilution method; summary of the method: as §4
[24] = system: Parabacteroides distasonis; test: Antimicrobial activity against Bacteroides distasonis assessed as resistant isolates by agar dilution method; summary of the method: as §5
[25] = system: Parabacteroides distasonis; test: Antimicrobial activity against Bacteroides distasonis by agar dilution method; summary of the method: as §4
Bacteroides nordii [26] = test: Antimicrobial activity against Bacteroides nordii assessed as resistant isolates by agar dilution method; summary of the method: as §5
Bacteroides uniformis [27] = test: Antimicrobial activity against Bacteroides uniformis assessed as resistant isolates by agar dilution method; summary of the method: as §5
Bacteroides uniformis [28] = test: Antimicrobial activity against Bacteroides uniformis by agar dilution method; summary of the method: as §4
[29] = system: Bacteroides thetaiotaomicron; test: Antimicrobial activity against Bacteroides thetaiotaomicron assessed as resistant isolates by agar dilution method; summary of the method: as §5
Bacteroides caccae [30] = test: Antimicrobial activity against Bacteroides caccae by agar dilution method; summary of the method: as §4
Bacteroides fragilis [31] = test: Antimicrobial activity against Bacteroides fragilis assessed as resistant isolates by agar dilution method; summary of the method: as §5

Cc1ncc([N+](=O)[O-])n1CCO [METRONIDAZOLE]
5.6%: Activity ([Clostridium] innocuum [8])
32 µg/mL: MIC90 (Parvimonas micra) | MIC90 (Anaerococcus prevotii) | MIC90 (Peptostreptococcus sp.) | MIC50 (Cutibacterium acnes [5]) | MIC90 (Cutibacterium acnes [5]) | MIC90 [7] | MIC50 (Propionibacterium [10]) | MIC90 (Propionibacterium [10])
0%: Activity (Finegoldia magna [1])
2 µg/mL: MIC50 (Clostridium perfringens) | MIC50 (Clostridium tertium) | MIC90 (Clostridium tertium) | MIC50 ([Clostridium] innocuum [6]) | MIC90 ([Clostridium] innocuum [6]) | MIC50 (Clostridium subterminale) | MIC90 (Clostridium subterminale) | MIC50 [11] | MIC90 [11]
94.4%: Activity (Cutibacterium acnes [3])
0.5 µg/mL: MIC (Finegoldia magna [4]) | MIC50 (Finegoldia magna [4]) | MIC90 (Finegoldia magna [4]) | MIC (Clostridioides difficile)
4 µg/mL: MIC90 (Clostridium perfringens)
1 µg/mL: MIC50 (Parvimonas micra) | MIC50 (Anaerococcus prevotii) | MIC50 (Peptostreptococcus sp.) | MIC50 [7]
34.1%: Activity [2]
92.3%: Activity (Propionibacterium [9])

C[C@@H](O)[C@H]1C(=O)N2C(C(=O)O)=C(S[C@@H]3CN[C@H](C(=O)Nc4cccc(C(=O)O)c4)C3)[C@H](C)[C@H]12
8 µg/mL: MIC90 (Clostridium tertium) | MIC90 ([Clostridium] innocuum [6]) | MIC90 (Clostridium subterminale) | MIC90 [11]
2.9%: Activity (Bacteroides ovatus [14])
4 µg/mL: MIC90 (Bacteroides ovatus [15]) | MIC90 [18] | MIC50 (Clostridium tertium) | MIC50 ([Clostridium] innocuum [6]) | MIC90 [25] | MIC50 (Clostridium subterminale) | MIC50 [11]
2 µg/mL: MIC90 (Bacteroides eggerthii [12]) | MIC90 (Bacteroides nordii [17]) | MIC50 [18] | MIC90 (Phocaeicola vulgatus [19]) | MIC90 (Parabacteroides merdae [21]) | MIC90 (Bacteroides fragilis [23]) | MIC (Clostridioides difficile) | MIC90 (Bacteroides uniformis [28]) | MIC90 (Bacteroides caccae [30])
0.25 µg/mL: MIC90 (Clostridium perfringens) | MIC90 (Propionibacterium [10])
1 µg/mL: MIC50 (Bacteroides eggerthii [12]) | MIC50 (Bacteroides ovatus [15]) | MIC50 (Bacteroides nordii [17]) | MIC50 (Parabacteroides merdae [21]) | MIC50 [25]
2%: Activity (Bacteroides fragilis [31])
0.5 µg/mL: MIC90 (Parvimonas micra) | MIC90 (Anaerococcus prevotii) | MIC90 (Peptostreptococcus sp.) | MIC50 (Phocaeicola vulgatus [19]) | MIC90 [7] | MIC50 (Bacteroides fragilis [23]) | MIC50 (Bacteroides uniformis [28]) | MIC50 (Bacteroides caccae [30])
0.125 µg/mL: MIC50 (Parvimonas micra) | MIC50 (Anaerococcus prevotii) | MIC50 (Peptostreptococcus sp.) | MIC50 (Finegoldia magna [4]) | MIC90 (Finegoldia magna [4]) | MIC50 [7]
0%: Activity (Parabacteroides merdae [13]) | Activity (Finegoldia magna [1]) | Activity (Bacteroides eggerthii [16]) | Activity [2] | Activity (Cutibacterium acnes [3]) | Activity (Phocaeicola vulgatus [20]) | Activity (Bacteroides caccae [22]) | Activity ([Clostridium] innocuum [8]) | Activity [24] | Activity (Propionibacterium [9]) | Activity (Bacteroides nordii [26]) | Activity (Bacteroides uniformis [27]) | Activity [29]
0.06 µg/mL: MIC (Clostridium perfringens) | MIC50 (Clostridium perfringens) | MIC (Cutibacterium acnes [5]) | MIC50 (Cutibacterium acnes [5]) | MIC90 (Cutibacterium acnes [5]) | MIC (Propionibacterium [10]) | MIC50 (Propionibacterium [10])

CC(=O)NC[C@H]1CN(c2ccc(N3CCOCC3)c(F)c2)C(=O)O1 [LINEZOLID]
0%: Activity (Finegoldia magna [1]) | Activity [2] | Activity (Cutibacterium acnes [3]) | Activity (Propionibacterium [9])
4 µg/mL: MIC90 (Clostridium perfringens) | MIC50 (Clostridium tertium) | MIC50 ([Clostridium] innocuum [6]) | MIC50 (Clostridium subterminale) | MIC50 [11]
0.5 µg/mL: MIC (Cutibacterium acnes [5]) | MIC50 (Cutibacterium acnes [5]) | MIC (Propionibacterium [10]) | MIC50 (Propionibacterium [10]) | MIC90 (Propionibacterium [10])
8 µg/mL: MIC90 (Clostridium tertium) | MIC90 ([Clostridium] innocuum [6]) | MIC90 (Clostridium subterminale) | MIC90 [11]
1 µg/mL: MIC50 (Parvimonas micra) | MIC50 (Anaerococcus prevotii) | MIC50 (Peptostreptococcus sp.) | MIC90 (Cutibacterium acnes [5]) | MIC50 [7] | MIC (Clostridioides difficile)
2 µg/mL: MIC90 (Parvimonas micra) | MIC (Clostridium perfringens) | MIC50 (Clostridium perfringens) | MIC90 (Anaerococcus prevotii) | MIC90 (Peptostreptococcus sp.) | MIC (Finegoldia magna [4]) | MIC50 (Finegoldia magna [4]) | MIC90 (Finegoldia magna [4]) | MIC90 [7]
11%: Activity ([Clostridium] innocuum [8])
